Experimental data: ChEMBL document CHEMBL1132327, “Improved in vivo stability of actinium-225 macrocyclic complexes” (J Med Chem, 1999)

Tests used:
Details in all cases: in vivo
Mus musculus [1] = species on record: Mus musculus; experiment: Biodistribution of [225Ac]-labeled compound in normal mice blood after 120 hr; assay type: ADME, organism-based
Mus musculus [2] = species on record: Mus musculus; experiment: Biodistribution of [225Ac]-labeled compound in normal mice blood after 1 hr; assay type: ADME, organism-based
Mus musculus [3] = species on record: Mus musculus; experiment: Biodistribution of [225Ac]-labeled compound in normal mice blood after 24 hr; assay type: ADME, organism-based
Mus musculus [4] = species on record: Mus musculus; experiment: Biodistribution of [225Ac]-labeled compound in normal mice blood after 4 hr; assay type: ADME, organism-based
Mus musculus [5] = species on record: Mus musculus; experiment: Biodistribution of [225Ac]-labeled compound in normal mice bone after 120 hr; assay type: ADME, organism-based, Bone element
Mus musculus [6] = species on record: Mus musculus; experiment: Biodistribution of [225Ac]-labeled compound in normal mice bone after 1 hr; assay type: ADME, organism-based, Bone element
Mus musculus [7] = species on record: Mus musculus; experiment: Biodistribution of [225Ac]-labeled compound in normal mice bone after 24 hr; assay type: ADME, organism-based, Bone element
Mus musculus [8] = species on record: Mus musculus; experiment: Biodistribution of [225Ac]-labeled compound in normal mice bone after 4 hr; assay type: ADME, organism-based, Bone element
Mus musculus [9] = species on record: Mus musculus; experiment: Biodistribution of [225Ac]-labeled compound in normal mice heart after 120 hr; assay type: ADME, organism-based
Mus musculus [10] = species on record: Mus musculus; experiment: Biodistribution of [225Ac]-labeled compound in normal mice heart after 1 hr; assay type: ADME, organism-based
Mus musculus [11] = species on record: Mus musculus; experiment: Biodistribution of [225Ac]-labeled compound in normal mice heart after 24 hr; assay type: ADME, organism-based
Mus musculus [12] = species on record: Mus musculus; experiment: Biodistribution of [225Ac]-labeled compound in normal mice heart after 4 hr; assay type: ADME, organism-based
Mus musculus [13] = species on record: Mus musculus; experiment: (§1) Biodistribution of [225Ac]-labeled compound in normal mice kidney after 120 hr; assay type: ADME, organism-based
Mus musculus [14] = species on record: Mus musculus; experiment: Biodistribution of [225Ac]-labeled compound in normal mice kidney after 1 hr; assay type: ADME, organism-based
Mus musculus [15] = species on record: Mus musculus; experiment: Biodistribution of [225Ac]-labeled compound in normal mice kidney after 24 hr; assay type: ADME, organism-based
Mus musculus [16] = species on record: Mus musculus; experiment: Biodistribution of [225Ac]-labeled compound in normal mice kidney after 4 hr; assay type: ADME, organism-based
In short: (§2)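 Normal female BALB/c mice received 2.5 µCi of 225Ac complex in 200 µL MES buffer (pH 6.2) by tail-vein injection. All complexes except Ac-acetate were Chelex-purified (0.1 M NH4OAc, pH 5.0) beforehand. Three to five animals were killed per time point. Tissues were weighed and counted for 225Ac 4 h later to allow nuclear equilibration, against external standards from the dose dilutions. Results are expressed as %ID/g.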

Mus musculus [17] = species on record: Mus musculus; experiment: Biodistribution of [225Ac]-labeled compound in normal mice liver after 120 hr; assay type: ADME, organism-based
Mus musculus [18] = species on record: Mus musculus; experiment: Biodistribution of [225Ac]-labeled compound in normal mice liver after 1 hr; assay type: ADME, organism-based
Mus musculus [19] = species on record: Mus musculus; experiment: Biodistribution of [225Ac]-labeled compound in normal mice liver after 24 hr; assay type: ADME, organism-based
Mus musculus [20] = species on record: Mus musculus; experiment: Biodistribution of [225Ac]-labeled compound in normal mice liver after 4 hr; assay type: ADME, organism-based
Mus musculus [21] = species on record: Mus musculus; experiment: Biodistribution of [225Ac]-labeled compound in normal mice spleen after 120 hr; assay type: ADME, organism-based
Mus musculus [22] = species on record: Mus musculus; experiment: Biodistribution of [225Ac]-labeled compound in normal mice spleen after 1 hr; assay type: ADME, organism-based
Mus musculus [23] = species on record: Mus musculus; experiment: Biodistribution of [225Ac]-labeled compound in normal mice spleen after 24 hr; assay type: ADME, organism-based
Mus musculus [24] = species on record: Mus musculus; experiment: Biodistribution of [225Ac]-labeled compound in normal mice spleen after 4 hr; assay type: ADME, organism-based
Mus musculus [25] = species on record: Mus musculus; experiment: as §1; assay type: ADME, organism-based; in short: as §2; remark: listed apart in the source

ID/g (Mus musculus [1]) [%]	ID/g (Mus musculus [2]) [%]	ID/g (Mus musculus [3]) [%]	ID/g (Mus musculus [4]) [%]	ID/g (Mus musculus [5]) [%]	ID/g (Mus musculus [6]) [%]	ID/g (Mus musculus [7]) [%]	ID/g (Mus musculus [8]) [%]	ID/g (Mus musculus [9]) [%]	ID/g (Mus musculus [10]) [%]	ID/g (Mus musculus [11]) [%]	ID/g (Mus musculus [12]) [%]	ID/g (Mus musculus [14]) [%]	ID/g (Mus musculus [15]) [%]	ID/g (Mus musculus [16]) [%]	ID/g (Mus musculus [17]) [%]	ID/g (Mus musculus [18]) [%]	ID/g (Mus musculus [19]) [%]	ID/g (Mus musculus [20]) [%]	ID/g (Mus musculus [21]) [%]	Structure (SMILES)	other results
< 0.01	0.03	< 0.01	< 0.01	0.02	0.06	< 0.01	0.025	0.03	0.06	< 0.01	0.032	0.72	0.43	0.71	0.26	0.17	0.19	0.23	0.03	O=C(O)CN1CCN(CC(=O)O)CCN(CC(=O)O)CCN(CC(=O)O)CCN(CC(=O)O)CCN(CC(=O)O)CC1	ID/g (Mus musculus [13]): 0.25%; ID/g (Mus musculus [22]): 0.05%; ID/g (Mus musculus [23]): 0.03%; ID/g (Mus musculus [24]): 0.027%
< 0.01	1.33	< 0.01	< 0.01	1.6	1.75	1.51	1.6	0.39	2.65	0.68	2.34	5.6	1.64	3.47	22.3	12	14.7	16.4	1.63	O=C(O)CN1CCN(CC(=O)O)CCN(CC(=O)O)CCN(CC(=O)O)CCN(CC(=O)O)CC1	ID/g (Mus musculus [22]): 0.83%; ID/g (Mus musculus [23]): 0.8%; ID/g (Mus musculus [24]): 0.59%; ID/g (Mus musculus [25]): 1.28%
< 0.01	0.86	< 0.01	< 0.01	4.18	4.34	4.65	4.44	0.6	1.99	0.43	1.51	4.55	1.71	3.36	23.9	8.85	12.8	12.9	5.41	O=C(O)CN(CC(=O)O)[C@H](Cc1ccc([N+](=O)[O-])cc1)CN(CC(=O)O)[C@@H]1CCCC[C@H]1N(CC(=O)O)CC(=O)O	ID/g (Mus musculus [22]): 0.71%; ID/g (Mus musculus [23]): 0.63%; ID/g (Mus musculus [24]): 0.4%; ID/g (Mus musculus [25]): 1.51%
< 0.01	0.24	< 0.01	< 0.01	2.87	1.54	0.98	1.76	0.11	0.16	0.04	0.12	1.23	0.48	0.8	3.29	1.15	1.29	2.04	0.03	O=C(O)CN1CCN(CC(=O)O)CCN(CC(=O)O)C(Cc2ccc([N+](=O)[O-])cc2)CN(CC(=O)O)CC1 (stereo unspecified)	ID/g (Mus musculus [13]): 0.27%; ID/g (Mus musculus [22]): 0.06%; ID/g (Mus musculus [23]): 0.03%; ID/g (Mus musculus [24]): 0.04%
